Sampled rows, rich in hits. Any-hit rate of the full collection: about 4.8%.
Beta cell apopt = blocks beta cell apoptosis; INS-1E cytokine-induced death, ATP luminescence, 48 h; percent of positive-control rescue, neutral wells zero; protection from apoptosis, % (concentration not given with the values); actives 0.8% (n = 300,000); AID 435005;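 active = Every replicate reaches about 75%, or at least half do and their mean reaches it too, limit read from the data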;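 note: higher means more ATP so stronger rescue from cytokine killing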
T cruzi repl = T. cruzi replication inhibition; inhibition, % (no concentration beside the values); actives 1.4% (n = 300,000); AID 1885; T. cruzi beta-gal in NIH3T3, luminescence, 90 h;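 active = mean inhibition across valid replicates above about 55%, limit read from the data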;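 note: signal also drops with host cell toxicity which is not excluded here; higher percent means less beta-gal luminescence so fewer parasites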
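Read-out: Parasite load inhibition, % | Test system: Mouse NIH/3T3 fibroblasts infected with β-gal-expressing T. cruzi Tulahuen C4 | Amount: 5,000 cells/well | Medium: DMEM, 2% fetal bovine serum | Signal: GalScreen β-gal luminescence, detergent lysis, 60 min | Timing: 3 h attach, ≥90 h co-culture | Also added: Tulahuen C4 trypomastigotes, 5000/well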
WT yeast gro inh = growth inhibition of WT yeast, mitochondrial fusion screen; mitochondrial fusion phenotypic screen, WT strain; inhibition, % at 10 µM; actives 2.1% (n = 190,000); AID 1362; in the data active = inhibition above about 58%; tested in S. cerevisiae
CSC inhib = cancer stem cell inhibition. actives 1.1% (n = 300,000). inhibition, % at 7.5 µM. AID 2717. cancer stem cell-like cells viability, luminescence; in the data active = inhibition above about 75%; tested in HMLE shEcad cells
Efflux pump inh = inhibitors of Candida antifungal efflux pumps expressed in yeast; S. cerevisiae Candida pump triplex, Nile Red efflux; inhibition, % at 10 µM; actives 0.44% (n = 330,000);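 active = plate passing quality check with inhibition over a set limit, or well fluorescence over plate mean plus 4 SD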;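 note: Nile Red retained in pooled yeast measured as flow cytometry median fluorescence; higher means more Nile Red kept so more efflux inhibition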
SUMO Mot1 rescue = inhibitors of SUMOylation pathway: yeast Mot1-301 growth rescue | AID 2716 | growth rescue, % at 18.8 µM | S. cerevisiae Mot1-301 growth rescue, ATP luminescence, 38.5C; percent above DMSO median, 100 means doubled | actives 1% (n = 320,000);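 active = every valid replicate shows activation above 250% relative to neutral control wells; inactive = the rest, any valid replicate at or below 250%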
Each line names hits and unclear results; the compound was inactive in the other large screens.

C=CCc1cc(Cl)ccc1OCCNCCN1CCOCC1	T cruzi repl 73 (no result: SUMO Mot1 rescue)
CS(=O)(=O)c1ccc(-c2cc(Br)sc2-c2ccc(F)cc2)cc1	none (no result: WT yeast gro inh)
Cc1ccc(CSCC(=O)N2CCN(c3ccc(F)cc3)CC2)cc1	T cruzi repl 56.7
COc1cccc(-n2c(SCc3cc(=O)oc4cc(O)c(O)cc34)nc3ccccc3c2=O)c1	CSC inhib 100
COc1ccc(Br)cc1/C=C/C(=O)Nc1ccc2ccccc2c1	CSC inhib 77
CN(CC(=O)Nc1ccccc1Cl)CC(=O)Nc1cccc2ccccc12	none (no result: T cruzi repl, WT yeast gro inh)
Cc1cc(Cl)ccc1OCCCC(=O)NC1CCN(C)CC1	T cruzi repl 71 (no result: CSC inhib)
C=C(C)C1Cc2nc(N)nc(C)c2C1 (stereo unspecified)	none (no result: Beta cell apopt)
O=C(Nc1cc(Cl)ccc1Oc1ccccc1)c1ccccc1F	none
CCn1nc(C)cc1-c1nnc(Sc2ncc([N+](=O)[O-])s2)n1C	T cruzi repl 61 (no result: Beta cell apopt, WT yeast gro inh, CSC inhib)
CCOC(=O)C1(Cc2cccc(Cl)c2)CCCN(C(=O)c2c(CC)noc2C)C1 (stereo unspecified)	none (no result: WT yeast gro inh)
O=C(/C=C/c1ccc(O)c([N+](=O)[O-])c1)c1ccc2ccccc2c1	none (no result: WT yeast gro inh)
O=C(c1ccc(Cl)cc1)C(CN1CCCC1)c1ccccc1 (stereo unspecified)	none (no result: WT yeast gro inh)
COc1ccc(NC(=O)c2[nH]c(C)c(C(C)=O)c2C)cc1S(=O)(=O)Nc1ccc(Br)cc1	T cruzi repl 56 (no result: WT yeast gro inh)
CCOc1cc(/C=C2\SC(=S)N(Nc3ccccc3)C2=O)ccc1O	WT yeast gro inh 69
COC(=O)c1ccc(N2CCC(c3cc(-c4ccc(OC)cc4)n[nH]3)CC2)c([N+](=O)[O-])c1	none
Cc1ccc(CS(=O)(=O)c2ncc(Cl)c(C(=O)Nc3nnc(C(C)C)s3)n2)cc1	CSC inhib 111 (no result: WT yeast gro inh)
Cc1ccc(Cn2nnc3c(=O)n(CC(=O)NCc4ccccc4)cnc32)cc1	none
Cc1ccn2c(CNCCn3nc(C)cc3C)c(C(=O)N3CCCCCC3)nc2c1	SUMO Mot1 rescue 533.9 (no result: Beta cell apopt, CSC inhib)
CCC(C)NC(=S)N1CCN(C(c2ccccc2)c2ccccc2)CC1 (stereo unspecified)	WT yeast gro inh 69
CCOC(=O)N1CCN(S(=O)(=O)c2ccc(C(=O)NNc3nc4c(C)cccc4s3)cc2)CC1	none (no result: CSC inhib)
CCC(C)Sc1ccc(-c2nc3ccc(C)cn3c2NCc2ccccc2)cc1 (stereo unspecified)	none (no result: Beta cell apopt, T cruzi repl, WT yeast gro inh, CSC inhib, SUMO Mot1 rescue)
Cc1cc(C)c(C#N)c(SCc2nnc(-c3ccccc3[N+](=O)[O-])o2)n1	T cruzi repl 69 (no result: CSC inhib)
Cc1ccc(C(C)C)c(OCC(=O)NC2CCN(C)CC2)c1	T cruzi repl 64 (no result: WT yeast gro inh)
C=CCOC(=O)C1=C[C@@H](c2coc3ccccc3c2=O)C[C@@H](OCc2ccc(CO)cc2)O1	WT yeast gro inh 68
O=C(NC(=S)Nc1cccc(Cl)c1Cl)C1CC1	none (no result: WT yeast gro inh)
CCOc1ccc(NCC(=O)c2ccc(C)cc2)cc1	T cruzi repl 57
O=C(/C=C/c1cccc(Cl)c1)N1CCC(Cc2ccccc2)CC1	WT yeast gro inh 65
Cc1ccc(C(=O)Nc2ncc(Cc3ccccc3)s2)o1	CSC inhib 97 (no result: Beta cell apopt)
Cc1ccc(Cn2cnc3ccccc32)cc1C	none
Cc1ccccc1-c1noc(-c2ccc(O)cc2)n1	CSC inhib 96
C=CCSc1nnc(NC(=O)c2cn(CC)c3nc(C)ccc3c2=O)s1	none
Cc1cc(C(=O)NNC(=O)c2ccc(F)cc2)c(C)s1	none (no result: T cruzi repl, WT yeast gro inh)
O=C(c1ccccc1)C(CCC(CN1CCOCC1)C(=O)c1ccccc1)CN1CCOCC1 (stereo unspecified)	Beta cell apopt 94.6
CC(=O)N(c1ccccc1C)C1CCCC1	none
NC(=O)N(N)c1nc(N2CCCC2)nc(N2CCCC2)n1	none (no result: T cruzi repl, WT yeast gro inh)
S=C(NCc1ccc2[nH]c3c(c2c1)CCCC3)Nc1ccccc1Cl	none (no result: CSC inhib)
O=C(CN1CCN(Cc2ccccc2)CC1)NNC(=O)c1ccccc1	none (no result: Beta cell apopt, T cruzi repl, WT yeast gro inh, CSC inhib, SUMO Mot1 rescue)
CCN(CC)C(=O)Cn1cc(C(=O)C(=O)N2CC=C(c3ccccc3)CC2)c2ccccc21	none (no result: T cruzi repl, SUMO Mot1 rescue)
CCCCCCSc1ccc(-c2nc3cc(C)ccn3c2NC2CCCCC2)cc1	none (no result: T cruzi repl, WT yeast gro inh)

High-throughput results from PubChem.
